The subject of data set [1] is Rattus norvegicus. Kind of data set: Percent reversal of scopolamine-induced amnesia rat following 10 mg/kg i.p. The format is functional. Conditions: route intraperitoneal. The essentials:
(§1)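 Male Wistar rats, 200–220 g, acclimatised ≥1 week; one-trial step-through passive avoidance in two-compartment box with electrifiable grid floor. Scopolamine hydrobromide 0.66 mg/kg sc 60 min before learning, test compound or vehicle 30 min before scopolamine; 45 rats per experiment split into saline, scopolamine and treated groups. % amnesia reversal computed from group retention; Fisher's exact test versus scopolamine group.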

In data set [2] the test system is Rattus norvegicus. As to the kind of experiment: Percent reversal of scopolamine-induced amnesia rat at 10 mg/kg po. Format: functional. The essentials:
as §1

The test system of data set [3] is Rattus norvegicus. As to the kind of experiment: Percent reversal of scopolamine-induced amnesia rat following 1.0 mg/kg i.p. The format is functional. The settings on record: route intraperitoneal. The essentials:
as §1

Data set [4] has as its system Rattus norvegicus. Kind of data set: Percent reversal of scopolamine-induced amnesia rat at 1.0 mg/kg po. The format is functional. The essentials: as §1
Data set [5] deals with Rattus norvegicus. Kind of data set: Percent reversal of scopolamine-induced amnesia rat at 0.1 mg/kg ip. Conditions: route intraperitoneal. Format: functional. Put shortly: as §1
The subject of data set [6] is Rattus norvegicus. Kind of data set: Percent reversal of scopolamine-induced amnesia rat at 30 mg/kg po. The format is functional. Put shortly:
as §1

The subject of data set [7] is Rattus norvegicus. Kind of data set: Percent reversal of scopolamine-induced amnesia rat at 0.3 mg/kg ip. Format: functional. The settings on record: route intraperitoneal. Put shortly:
as §1

For data set [8], the system named is Rattus norvegicus. Kind of data set: Percent reversal of scopolamine-induced amnesia rat at 0.3 mg/kg po. Format: functional. The essentials:
as §1

Data set [9] in a line: Basicity was assessed from pKB. Format: ADME.
Data set [10] has as its system Rattus norvegicus. As to the kind of experiment: Tested for running time in radial maze test in rat on the day before treatment at 1 mg/kg sc along with Scopolamine at 50 ug/kg sc. The format is functional. Conditions: route subcutaneous. Put shortly:
(§2)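 Eight-arm radial maze in male Wistar rats (2 months old, 250 g) held at 80-85% body weight and trained to ≤9 choices for 3 consecutive days. Scopolamine was given sc 60 min pre-test and the drug sc in isotonic saline 90 min pre-test. Position was video-tracked. Mean running time (s) was total task time divided by number of choices.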

For data set [11], the system named is Rattus norvegicus. Kind of data set: Tested for efficiency in responding in radial maze test in rat on the day after treatment at 1 mg/kg sc along with Scopolamine at 50 ug/kg sc. Format: functional. The settings on record: route subcutaneous.
Data set [12] has as its system Rattus norvegicus. Kind of data set: Tested for running time in radial maze test in rats on the day of treatment at 1 mg/kg sc along with Scopolamine at 50 ug/kg sc. Format: functional. The settings on record: route subcutaneous. Put shortly:
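Male Wistar rats (2 months, 250 g) food-restricted to 80–85% body weight, trained in eight-arm radial maze to criterion (≤9 choices, 3 consecutive days). Scopolamine 50 μg/kg sc 60 min and compound (saline, 2 mL/kg) 90 min before test; mean running time = total running time/total choices, video-tracked; compared with performance on days before and after treatment.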

Data set [13] deals with Rattus norvegicus. Kind of data set: Tested for running time in radial maze test in rat on the day after treatment at 1 mg/kg sc along with Scopolamine at 50 ug/kg sc. The format is functional. The settings on record: route subcutaneous. Put shortly:
as §2

Data set [14] deals with Rattus norvegicus. Kind of data set: Tested for efficiency in responding in radial maze test in rat on the day before treatment at 1 mg/kg sc along with Scopolamine at 50 ug/kg sc. The format is functional. The settings on record: route subcutaneous. The essentials:
(§3)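 Male Wistar rats (2 months old, 250 g), food-restricted to 80-85% body weight, were trained daily in an eight-arm radial maze to criterion (≤9 choices on 3 consecutive days). Scopolamine was given sc 60 min before testing and the test drug sc in saline 90 min before. Treatments were ≥3 days apart with retraining. Efficiency was scored as 8/total choices × 100.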

The subject of data set [15] is Rattus norvegicus. As to the kind of experiment: Tested for efficiency in responding in radial maze test in rat on the day of treatment at 1 mg/kg sc along with Scopolamine at 50 ug/kg sc. Format: functional. The settings on record: route subcutaneous. Put shortly: as §3
In data set [16] the test system is Rattus norvegicus. As to the kind of experiment: Tested for running time in radial maze test in rat on the day of treatment at 1 mg/kg sc along with Scopolamine at 50 ug/kg sc. Format: functional. The settings on record: route subcutaneous. Put shortly: as §2

Consider `CCOC(=O)C12CCC(=O)N1CC(=O)N2` (stereo not drawn), for which the Reversal is 62% with Rattus norvegicus [1], 0% with Rattus norvegicus [2], 25% with Rattus norvegicus [3] and 0% with Rattus norvegicus [4].
Consider `NC(=O)CN1C(=O)CN2C(=O)CCC12` (stereo not drawn), for which the Reversal is listed as 62% in the data set with Rattus norvegicus [1], 9% with Rattus norvegicus [2], 49% with Rattus norvegicus [3] and 0% with Rattus norvegicus [4].
Turning to `CC(=O)N1C(=O)CN2C(=O)CCC21` (stereo not drawn), the Reversal with Rattus norvegicus [1] and in the data set with Rattus norvegicus [3] was 0% each time.
As to `O=C1CN2C(=O)CCCC2N1` (stereo not drawn), the Reversal in the data set on Rattus norvegicus [1] stood at 27%; in the data set on Rattus norvegicus [2], 0%; in the data set with Rattus norvegicus [3] it was 27%; with Rattus norvegicus [4] it was 0%.
In the case of `O=C1CCC2N1CC(=O)N2C(=O)OCc1ccccc1` (stereo not drawn), the Reversal in the data set with Rattus norvegicus [1] worked out at 12%; with Rattus norvegicus [3], 31%.
`CCOC(=O)CN1C(=O)CN2C(=O)CCC12` (stereo not drawn): the Reversal in the data set with Rattus norvegicus [1] was 0%; in the data set on Rattus norvegicus [3], 3%.
In the case of `O=C1CN2C(=O)CCCCC2N1` (stereo not drawn), the Reversal in the data set with Rattus norvegicus [1] came out at 12%; with Rattus norvegicus [3], 22%.
`O=C1NC2CCC(=O)N2[C@H]1Cc1ccccc1` (stereo partly drawn): the Reversal in the data set with Rattus norvegicus [5] amounted to 0%; in the data set with Rattus norvegicus [1], 0%; in the data set with Rattus norvegicus [6], 7%; with Rattus norvegicus [7], 53%; with Rattus norvegicus [2], 0%; in the data set on Rattus norvegicus [8] it was 0%. The Reversal in the data set on Rattus norvegicus [3] came to 53%; with Rattus norvegicus [4], 42%.
As to `C[C@H]1C(=O)NC2CCC(=O)N21` (stereo partly drawn), the Reversal in the data set with Rattus norvegicus [1] stood at 3%; with Rattus norvegicus [7], 0%; in the data set with Rattus norvegicus [3], 52%.
Take `O=C1NC2CCC(=O)N2[C@@H]1Cc1ccccc1` (stereo partly drawn): the Reversal in the data set with Rattus norvegicus [5] is on record as 15%; in the data set on Rattus norvegicus [1] it was 0%; in the data set on Rattus norvegicus [7] it was 42%; in the data set with Rattus norvegicus [3], 19%.
For `CCN1C(=O)CN2C(=O)CCC12` (stereo not drawn), the Reversal in the data set on Rattus norvegicus [1] and in the data set on Rattus norvegicus [3] was 0% throughout.
On to `O=C1CN2C(=O)CCC2(C(=O)O)N1` (stereo not drawn), for which the Reversal with Rattus norvegicus [1] is 53%; in the data set with Rattus norvegicus [2] it was 33%; with Rattus norvegicus [3] it was 14%; with Rattus norvegicus [4] it was 1%.
Consider `CC12CCC(=O)N1CC(=O)N2` (stereo not drawn), for which the Reversal with Rattus norvegicus [1] worked out at 46%; in the data set on Rattus norvegicus [6], 26%; with Rattus norvegicus [7], 0%; in the data set on Rattus norvegicus [2] it was 0%; with Rattus norvegicus [3], 40%.
As for `NC(=O)C12CCC(=O)N1CC(=O)N2` (stereo not drawn), the Reversal in the data set with Rattus norvegicus [1] is recorded as 38%; in the data set on Rattus norvegicus [7], 38%; with Rattus norvegicus [2] it was 0%; in the data set on Rattus norvegicus [3] it was 62%; with Rattus norvegicus [4], 0%.
What is called pKB is −log10 of the KB, conventionally taken in molar units. Read a low pKB as a large KB. In the case of `NC(=O)CNCc1ccccc1`, in [9], the negative-log KB (pKB) worked out at 7.2.
`CC(C)CC1C(=O)NC2CCC(=O)N21` (stereo not drawn): the values for the Reversal with Rattus norvegicus [1] and with Rattus norvegicus [3] were 0% and 3%, respectively.
For the compound `O=C1NC2CCC(=O)N2C1CO` (stereo not drawn), the Reversal in the data set on Rattus norvegicus [5] is listed as 3%; with Rattus norvegicus [6], 0%; in the data set with Rattus norvegicus [7], 30%; in the data set on Rattus norvegicus [2] it was 42%; in the data set with Rattus norvegicus [3] it was 38%; in the data set with Rattus norvegicus [4] it was 0%.
Consider `CC1C(=O)NC2(C)CCC(=O)N12` (racemic), for which the Reversal with Rattus norvegicus [1] (10 mg/kg) was 0%; in the data set on Rattus norvegicus [7] (0.3 mg/kg), 30%; in the data set with Rattus norvegicus [2] (10 mg/kg) it was 42%; in the data set on Rattus norvegicus [3] (1 mg/kg) it was 38%; in the data set with Rattus norvegicus [4] (1 mg/kg) it was 17%.
With `CC1C(=O)NC2CCC(=O)N21` (racemic), the Reversal was found to be 38% in the data set with Rattus norvegicus [1], 33% with Rattus norvegicus [2], 38% with Rattus norvegicus [3] and 9% in the data set on Rattus norvegicus [4].
For `CC1C(=O)NC2(C)CCC(=O)N12` (stereo in doubt; 18 (S)), the Reversal in the data set with Rattus norvegicus [1] (10 mg/kg) is 44%; in the data set with Rattus norvegicus [6] it was 37%; in the data set on Rattus norvegicus [7] (0.3 mg/kg) it was 10%; in the data set with Rattus norvegicus [2] (10 mg/kg), 26%; with Rattus norvegicus [3] (1 mg/kg) it was 65%; in the data set with Rattus norvegicus [4] (1 mg/kg) it was 21%.
With `O=C1CN2C(=O)CCC2N1` (stereo not drawn) [DIMIRACETAM], the figures for the Time with Rattus norvegicus [10], in the data set with Rattus norvegicus [12] and in the data set with Rattus norvegicus [13] were 16.6 s, 34.6 s and 19.6 s, respectively. Moreover, the figures for the Efficiency in the data set on Rattus norvegicus [11], with Rattus norvegicus [14] and with Rattus norvegicus [15] were 88.6%, 96.3% and 75.6%, respectively. Further, the Reversal with Rattus norvegicus [1] is 70%; in the data set with Rattus norvegicus [6], 40%; with Rattus norvegicus [7], 16%; with Rattus norvegicus [2], 60%; with Rattus norvegicus [8], 28%; with Rattus norvegicus [3], 68%. Also, the Reversal in the data set with Rattus norvegicus [4] was found to be 75%.
As to `NC(=O)CN1CC(O)CC1=O` (stereo not drawn) [OXIRACETAM], the Reversal worked out at 53% in the data set on Rattus norvegicus [1], 69% in the data set on Rattus norvegicus [6], 27% in the data set on Rattus norvegicus [2] and 12% in the data set with Rattus norvegicus [3].
In the case of `CN1[C@@H]2C[C@@H](OC(=O)[C@H](CO)c3ccccc3)C[C@H]1[C@@H]1O[C@@H]12` [SCOPOLAMINE], the Time in the data set on Rattus norvegicus [10] was found to be 14.3 s; in the data set with Rattus norvegicus [13], 19.6 s; in the data set on Rattus norvegicus [16], 34.6 s. For the same compound, the Efficiency with Rattus norvegicus [11] is reported as 83.9%; in the data set with Rattus norvegicus [14], 87.3%; with Rattus norvegicus [15] it was 63.9%.

These data come from ChEMBL document CHEMBL1126572, “Synthesis and pharmacological activity of a series of dihydro-1H-pyrrolo[1,2-a]imidazole-2,5(3H,6H)-diones, a novel class of potent cognition enhancers” (J Med Chem, 1993).
